Experimental data: ChEMBL document CHEMBL1135580, “6,7-Dihydro-2-benzothiophen-4(5H)-ones: a novel class of GABA-A alpha5 receptor inverse agonists” (J Med Chem, 2002)
pKi: −log10 of the molar value.

What was measured:
[1] = target: T1, GABA-A receptor; alpha-3/beta-3/gamma-2 (Homo sapiens, UniProt P18507+P28472+P34903); experiment: Displacement of [3H]- Ro 15-1788 binding from human GABA-A receptor alpha-3-beta-3-gamma-2 subunits; assay type: protein-complex assay
T1 sequence (P18507 whole entry): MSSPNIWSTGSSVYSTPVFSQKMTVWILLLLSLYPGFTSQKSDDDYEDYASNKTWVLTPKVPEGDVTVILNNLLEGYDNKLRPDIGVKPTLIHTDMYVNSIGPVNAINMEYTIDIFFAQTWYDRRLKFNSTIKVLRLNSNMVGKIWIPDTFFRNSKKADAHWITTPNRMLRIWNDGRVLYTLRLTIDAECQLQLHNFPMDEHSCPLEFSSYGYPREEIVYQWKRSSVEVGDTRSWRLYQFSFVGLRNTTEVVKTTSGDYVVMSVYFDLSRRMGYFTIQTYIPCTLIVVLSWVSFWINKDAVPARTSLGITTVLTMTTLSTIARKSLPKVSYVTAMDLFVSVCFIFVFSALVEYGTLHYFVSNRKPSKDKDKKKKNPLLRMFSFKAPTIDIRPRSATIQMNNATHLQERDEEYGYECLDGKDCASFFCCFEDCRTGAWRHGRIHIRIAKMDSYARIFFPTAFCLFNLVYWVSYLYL
T1 sequence (P28472 whole entry): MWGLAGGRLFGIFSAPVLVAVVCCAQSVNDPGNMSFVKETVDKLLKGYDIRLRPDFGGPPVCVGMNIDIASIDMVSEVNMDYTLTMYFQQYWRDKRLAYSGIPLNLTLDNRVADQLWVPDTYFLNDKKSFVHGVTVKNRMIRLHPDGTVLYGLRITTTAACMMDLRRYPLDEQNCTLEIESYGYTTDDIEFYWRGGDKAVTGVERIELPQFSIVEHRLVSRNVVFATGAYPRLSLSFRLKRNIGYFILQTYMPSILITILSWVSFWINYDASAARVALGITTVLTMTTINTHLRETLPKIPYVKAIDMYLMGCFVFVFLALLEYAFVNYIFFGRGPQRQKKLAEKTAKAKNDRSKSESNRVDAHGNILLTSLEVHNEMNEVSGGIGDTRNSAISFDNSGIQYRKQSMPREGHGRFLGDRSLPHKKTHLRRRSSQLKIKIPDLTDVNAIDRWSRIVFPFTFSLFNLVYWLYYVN
T1 sequence (P34903 whole entry): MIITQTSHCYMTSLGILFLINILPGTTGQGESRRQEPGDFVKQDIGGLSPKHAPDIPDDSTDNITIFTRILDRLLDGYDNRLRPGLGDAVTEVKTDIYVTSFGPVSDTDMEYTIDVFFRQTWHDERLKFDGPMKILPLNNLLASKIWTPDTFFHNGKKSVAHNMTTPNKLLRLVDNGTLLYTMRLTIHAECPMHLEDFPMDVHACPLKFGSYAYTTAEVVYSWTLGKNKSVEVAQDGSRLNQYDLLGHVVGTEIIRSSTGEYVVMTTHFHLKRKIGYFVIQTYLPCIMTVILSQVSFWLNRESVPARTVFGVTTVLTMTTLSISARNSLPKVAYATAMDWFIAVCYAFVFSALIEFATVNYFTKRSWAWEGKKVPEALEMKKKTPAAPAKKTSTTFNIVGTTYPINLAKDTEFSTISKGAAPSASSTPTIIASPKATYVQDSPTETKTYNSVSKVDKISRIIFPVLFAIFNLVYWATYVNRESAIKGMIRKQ
Outline: (§1)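 Radioligand displacement of [³H]Ro15-1788 from recombinant human GABA-A receptor subtypes. Ki values are the geometric mean ± SEM of three independent determinations.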

[2] = target: T2, GABA-A receptor; alpha-2/beta-3/gamma-2 (Homo sapiens, UniProt P18507+P28472+P47869); experiment: Displacement of [3H]- Ro 15-1788 binding from human GABA-A receptor alpha-2-beta-3-gamma-2 subunits; assay type: protein-complex assay; outline: as §1
T2 sequence (P18507 whole entry): T1 sequence (P18507 whole entry)
T2 sequence (P28472 whole entry): T1 sequence (P28472 whole entry)
T2 sequence (P47869 whole entry): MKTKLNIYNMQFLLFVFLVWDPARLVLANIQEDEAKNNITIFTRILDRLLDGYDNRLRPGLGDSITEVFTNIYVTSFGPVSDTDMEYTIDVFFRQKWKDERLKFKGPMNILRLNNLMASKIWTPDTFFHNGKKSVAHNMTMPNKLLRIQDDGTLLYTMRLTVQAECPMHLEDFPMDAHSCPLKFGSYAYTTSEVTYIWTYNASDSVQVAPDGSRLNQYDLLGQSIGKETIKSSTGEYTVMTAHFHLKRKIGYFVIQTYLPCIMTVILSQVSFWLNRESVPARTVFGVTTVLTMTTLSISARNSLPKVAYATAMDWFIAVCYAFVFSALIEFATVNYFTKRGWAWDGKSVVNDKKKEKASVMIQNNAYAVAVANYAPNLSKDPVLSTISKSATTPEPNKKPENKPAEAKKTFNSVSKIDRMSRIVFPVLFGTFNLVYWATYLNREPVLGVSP

[3] = target: T3, Gamma-aminobutyric acid receptor subunit alpha-5 (Homo sapiens) (UniProt P31644); experiment: Selectivity for GABA-A receptor alpha-5 subunit binding over alpha-1,2,3 when co-expressed with beta-3 and gamma-2
T3 sequence (whole entry): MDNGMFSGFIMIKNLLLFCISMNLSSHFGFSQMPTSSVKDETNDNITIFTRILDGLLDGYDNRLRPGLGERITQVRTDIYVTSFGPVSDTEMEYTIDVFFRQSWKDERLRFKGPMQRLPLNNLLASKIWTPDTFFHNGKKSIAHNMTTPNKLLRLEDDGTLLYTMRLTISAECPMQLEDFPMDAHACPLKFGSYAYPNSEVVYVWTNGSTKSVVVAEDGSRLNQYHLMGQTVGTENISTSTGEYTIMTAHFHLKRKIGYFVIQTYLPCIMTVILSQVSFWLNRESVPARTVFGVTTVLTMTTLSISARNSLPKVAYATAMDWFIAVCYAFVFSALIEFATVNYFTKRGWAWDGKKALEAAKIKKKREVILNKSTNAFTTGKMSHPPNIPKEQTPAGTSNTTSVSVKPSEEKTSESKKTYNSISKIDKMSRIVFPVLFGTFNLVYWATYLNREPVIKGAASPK
Outline: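 Ratio of binding affinity for α5 over α1, α2 and α3. Each affinity comes from [³H]Ro15-1788 displacement at recombinant human receptors, with Ki as the geometric mean of three independent determinations.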

[4] = target: T4, GABA-A receptor; alpha-5/beta-3/gamma-2 (Homo sapiens) (UniProt P18507+P28472+P31644); experiment: Percentage modulation of GABA EC20 against human GABA-A receptor alpha-5-beta-3-gamma-2 subunits expressed in Xenopus laevis oocytes; assay type: cell-based; conditions: Oocyte
[5] = target: T5, GABA-A receptor; alpha-5/beta-3/gamma-2 (Homo sapiens, UniProt P18507+P28472+P31644); experiment: Displacement of [3H]- Ro 15-1788 binding from human GABA-A receptor alpha-5-beta-3-gamma-2 subunits; assay type: protein-complex assay; outline: as §1
T5 sequence (P18507 whole entry): T1 sequence (P18507 whole entry)
T5 sequence (P28472 whole entry): T1 sequence (P28472 whole entry)
T5 sequence (P31644 whole entry): T3 sequence (whole entry)

[6] = target: T6, GABA-A receptor; alpha-1/beta-3/gamma-2 (Homo sapiens, UniProt P14867+P18507+P28472); experiment: Displacement of [3H]- Ro 15-1788 binding from human GABA-A receptor alpha-1-beta-3-gamma-2 subunits; assay type: protein-complex assay; outline: as §1
T6 sequence (P14867 whole entry): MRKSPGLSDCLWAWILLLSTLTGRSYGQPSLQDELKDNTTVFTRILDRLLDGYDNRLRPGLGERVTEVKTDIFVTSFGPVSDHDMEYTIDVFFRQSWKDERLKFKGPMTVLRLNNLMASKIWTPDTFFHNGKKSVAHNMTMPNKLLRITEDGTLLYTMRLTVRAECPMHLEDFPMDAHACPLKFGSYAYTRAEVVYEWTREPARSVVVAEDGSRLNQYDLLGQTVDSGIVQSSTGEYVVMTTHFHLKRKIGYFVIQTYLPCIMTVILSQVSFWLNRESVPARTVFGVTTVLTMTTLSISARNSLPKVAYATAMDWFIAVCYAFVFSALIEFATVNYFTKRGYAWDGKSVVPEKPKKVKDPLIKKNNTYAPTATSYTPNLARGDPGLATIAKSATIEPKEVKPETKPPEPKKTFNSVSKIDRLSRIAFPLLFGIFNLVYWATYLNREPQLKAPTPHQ
T6 sequence (P18507 whole entry): T1 sequence (P18507 whole entry)
T6 sequence (P28472 whole entry): T1 sequence (P28472 whole entry)

[7] = target: GABA-A receptor; alpha-1/beta-3/gamma-2 (Homo sapiens) (UniProt P14867+P18507+P28472); experiment: Maximum modulation relative to GABA EC20 against human GABA-A receptor alpha-1-beta-3-gamma-2 subunits expressed in mammalian fibroblast L(tk-) cells; assay type: cell-based
Outline: (§2)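 Whole-cell patch-clamp recording from mammalian fibroblast L(tk-) cells stably expressing GABA-A αxβ3γ2 (x = 1, 2, 3 or 5). Compound modulation of a submaximal (EC20) GABA current was recorded. Maximum modulation came from individually fitted concentration-response curves, at least five per value, given as mean ± SEM.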

[8] = target: GABA-A receptor; alpha-3/beta-3/gamma-2 (Homo sapiens) (UniProt P18507+P28472+P34903); experiment: Maximum modulation relative to GABA EC20 against human GABA-A receptor alpha-3-beta-3-gamma-2 subunits expressed in mammalian fibroblast L(tk-) cells; assay type: cell-based; outline: as §2
[9] = target: T4, GABA-A receptor; alpha-5/beta-3/gamma-2 (Homo sapiens); experiment: Maximum modulation relative to GABA EC20 against human GABA-A receptor alpha-5-beta-3-gamma-2 subunits expressed in mammalian fibroblast L(tk-) cells; assay type: cell-based; outline: as §2
[10] = target: GABA-A receptor; alpha-2/beta-3/gamma-2 (Homo sapiens) (UniProt P18507+P28472+P47869); experiment: Maximum modulation relative to GABA EC20 against human GABA-A receptor alpha-2-beta-3-gamma-2 subunits expressed in mammalian fibroblast L(tk-) cells; assay type: cell-based; outline: as §2

| Compound | pKi [1] | pKi [2] | Selectivity [3] | Efficacy [4] [%] | pKi [5] | pKi [6] | Efficacy [7] [%] | Efficacy [8] [%] | Efficacy [9] [%] | Efficacy [10] [%] |
| --- | --- | --- | --- | --- | --- | --- | --- | --- | --- | --- |
| CSc1sc(-c2cccnc2)c2c1C(=O)CC(C)(C)C2 | 7.48 | 7.51 | 28 | -40 | 8.24 | 6.78 |  |  |  |  |
| CCSc1sc(-c2cc[nH]n2)c2c1C(=O)CC(C)(C)C2 | 7.80 | 7.80 | 10 |  | 8.80 | 7.92 |  |  |  |  |
| CC1(C)CC(=O)c2c(SSc3nccs3)sc(-c3cc[nH]n3)c2C1 | 7.32 | 7.72 | 3 | -7 | 8.85 | 8.37 |  |  |  |  |
| CC1(C)CC(=O)c2c(SCCO)sc(-c3cc[nH]n3)c2C1 | 7.62 | 7.68 | 11 |  | 8.54 | 7.51 |  |  |  |  |
| CSc1sc(-c2nccs2)c2c1C(=O)CC(C)(C)C2 | 7.33 | 7.36 | 28 | -24 | 8.66 | 7.21 |  |  |  |  |
| CC1(C)CC(=O)c2c(SCCO)sc(-c3nccs3)c2C1 | 7.70 | 7.80 | 13 | -38 | 8.80 | 7.70 | -21 | -3 | -51 | -1 |
| CSc1sc(-c2cc[nH]n2)c2c1C(=O)CC(C)(C)C2 | 7.68 | 7.25 | 13 | -3 | 8.28 | 7.18 |  |  |  |  |
| CSc1sc(-c2ccncc2)c2c1C(=O)CC(C)(C)C2 | 7.46 | 7.37 | 19 | -20 | 8.04 | 6.76 |  |  |  |  |
| CC1(C)CC(=O)c2c(SCCO)sc(-c3ccccn3)c2C1 | 8.00 | 8.28 | 20 | -39 | 9.30 | 8.44 |  |  |  |  |
| CC(C)Sc1sc(-c2cc[nH]n2)c2c1C(=O)CC(C)(C)C2 | 8.15 | 7.92 | 6 |  | 8.70 | 8.30 |  |  |  |  |
| CSc1sc(-c2ccccn2)c2c1C(=O)CC(C)(C)C2 | 7.60 | 7.59 | 26 | -31 | 8.77 | 7.35 |  |  |  |  |
| CCc1c(C(=O)OC)ncc2[nH]c3cc(OC)c(OC)cc3c12 | 8.12 | 7.89 | 3 | -34 | 8.66 | 8.00 | -71 | -62 | -57 | -53 |
